Compound activity: PubChem BioAssay, several laboratories
Platelet DG rel = inhibitors of platelet dense granule secretion, primary screen, cell-based, MLPCN, human platelets; human platelet-rich plasma, SFLLRN dense granule ATP release, luminescence; inhibition, %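 (compounds screened at 7.5 µM in platelet-rich plasma)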; 300,000 tested, 0.22% active; AID 1663, 2009;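 active means mean replicate score, as percent of positive control, at or above 50; inconclusive means mean below 50 but at least one replicate at or above 50; inactive means mean and every replicate below 50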
Myeloid diff MLP = induction of myeloid progenitor differentiation, primary screen, cell-based, flow cytometry, MLPCN library; ER-HoxA9 myeloid progenitors, lysozyme-GFP differentiation; calls only at 10 µM; 360,000 tested, 1% active; AID 624256, 2012;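 active means normalized GFP-positive differentiation at or above the plate's own cutoff, the solvent-only control mean plus 3 SD; inconclusive means no clear call, values can overlap the other calls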;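 further: cells exposed to compound for four days before flow analysis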
SENP1 FRET inh = human SENP1 catalytic domain inhibitors, primary screen, biochemical, FRET, uHTS | Sentrin-specific protease 1 (Homo sapiens), Q9P0U3 | recombinant SENP1 catalytic domain, CyPet-SUMO1-YPet FRET cleavage | inhibition, % at 10 µM | 360,000 tested, 0.21% active | AID 624204, 2012;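 active means inhibition at least 30% at 10 µM, raw YFP signal under a set limit, fluorescence ratio 0.5 to 1.5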;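 further: 0% = enzyme with DMSO and 100% = no enzyme wells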
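Assay system – human recombinant His6-tagged SENP1 catalytic domain enzyme · Input – SENP1 enzyme, 20 pM final · Buffer or medium – Tris pH 8 buffer plus EDTA, NaCl, BME, BSA, NP40, catalase · Schedule – 50 min reaction at room temperature · Technique – FRET read of cyan and yellow fluorescence · Control set – no-enzyme wells low, DMSO-plus-enzyme wells high control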
VLA-4 inh = inhibition in human VLA-4 binding assay, primary screen, VLA-4 allosteric modulator project, MLPCN library, flow cytometry, VLA-4 expressing cells; Integrin alpha-4 (Homo sapiens), P13612; ligand binding flow cytometry; inhibition, % (about 7 µM as worked out from the volumes in the protocol); 330,000 tested, 0.2% active; in the data active means inhibition above about 50%
Target sequence (P13612 whole entry, looked up): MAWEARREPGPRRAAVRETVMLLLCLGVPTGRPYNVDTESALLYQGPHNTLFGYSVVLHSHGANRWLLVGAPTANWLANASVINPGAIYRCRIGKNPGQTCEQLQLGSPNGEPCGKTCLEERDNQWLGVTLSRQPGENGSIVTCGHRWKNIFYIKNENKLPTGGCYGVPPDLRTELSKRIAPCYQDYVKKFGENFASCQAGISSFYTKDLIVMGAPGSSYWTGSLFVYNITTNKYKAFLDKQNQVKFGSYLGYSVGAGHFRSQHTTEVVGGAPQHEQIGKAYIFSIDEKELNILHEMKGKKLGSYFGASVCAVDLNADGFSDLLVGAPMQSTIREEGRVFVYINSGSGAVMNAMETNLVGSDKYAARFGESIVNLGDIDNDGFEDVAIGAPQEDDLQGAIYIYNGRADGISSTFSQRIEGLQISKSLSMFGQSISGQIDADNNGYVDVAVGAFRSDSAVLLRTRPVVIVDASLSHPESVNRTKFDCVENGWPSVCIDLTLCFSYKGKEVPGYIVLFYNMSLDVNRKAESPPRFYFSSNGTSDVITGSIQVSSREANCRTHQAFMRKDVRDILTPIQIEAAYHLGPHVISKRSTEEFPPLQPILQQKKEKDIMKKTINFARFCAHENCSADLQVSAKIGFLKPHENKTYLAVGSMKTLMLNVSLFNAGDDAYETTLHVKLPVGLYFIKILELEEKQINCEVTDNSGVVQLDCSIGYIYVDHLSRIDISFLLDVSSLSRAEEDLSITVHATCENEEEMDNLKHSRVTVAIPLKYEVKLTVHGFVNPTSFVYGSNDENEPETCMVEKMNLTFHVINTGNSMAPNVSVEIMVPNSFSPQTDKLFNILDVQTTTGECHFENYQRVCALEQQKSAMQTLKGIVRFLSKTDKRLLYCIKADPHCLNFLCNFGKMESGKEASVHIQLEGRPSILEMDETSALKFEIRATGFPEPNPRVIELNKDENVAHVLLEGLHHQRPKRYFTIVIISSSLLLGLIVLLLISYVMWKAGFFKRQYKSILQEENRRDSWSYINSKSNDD
VLA-4 mod pick = retest of VLA-4 allosteric modulators, confirmation, cell-based, cherry-picked plates, U937, HUTS-21 LIBS antibody; U937 cells, HUTS-21 LIBS mAb binding, flow cytometry; LDV ligand present at threefold Kd; shares compounds with VLA-4 inh; 1,300 tested, 2% active; inhibition, % at 6.7 µM; in the data active means inhibition above about 40%;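 further: 0% = ligand without compound and 100% = no ligand background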
* marks the source's active call; other numbers are inactive results; i = inactive; u = inconclusive; x = no result shown; + = active, no number. Rows were chosen to be rich in hits. Some 1.5% of all compounds tested hit in one or more screens of this group.

SMILES | Platelet DG rel | Myeloid diff MLP | SENP1 FRET inh | VLA-4 inh | VLA-4 mod pick
Cc1cccc(C(=O)Nc2cccc(C(=O)N/N=C/c3ccncc3)c2)c1 | -1 | i | 0 | -12 | x
CCOC1CCCc2oc(-c3ccc(OC)cc3)c(C#CCCO)c21 (stereo not given) | x | i | 6 | x | x
COc1cc(NC(=O)c2ccno2)cc(C(=O)Nc2cccc(C(F)(F)F)c2)c1 | 1 | i | -1 | 10 | x
CC[C@]12c3[nH]c4cc(CCC(=O)N(C)C)ccc4c3CCN1C(=O)[C@@H](CC(=O)NCCCn1ccnc1)C[C@@H]2C(=O)N1CCN(C(=O)c2ccco2)CC1 | x | i | -1 | x | x
c1ccc(-c2sc3ccccc3c2-c2ccc(OCCN3CCCCC3)cc2)cc1 | x | i | 2 | 17 | -8
COc1cc(OC)cc(C(=O)Nc2ncc3c(n2)CC(C)CC3=O)c1 (stereo not given) | 12 | i | 1 | 5 | x
O=C(CSc1ccc2nnc(-c3cccnc3)n2n1)NCC1CCCO1 (stereo not given) | -3 | i | 2 | -20 | 2
COc1cc(OC)cc(C(=O)NNC(=S)NCc2ccco2)c1 | 0 | i | 2 | 53* | 8
N#Cc1ccccc1NC(=O)CN(Cc1ccccc1)Cc1ccccc1 | 6 | i | -2 | 23 | x
O=C(c1ccc(Cl)c(NC2=NC3CS(=O)(=O)CC3S2)c1)N1CCN(c2ccccc2)CC1 (stereo not given) | -15 | i | 1 | -3 | 0
CCCCCC(=O)Nc1cc(S(=O)(=O)N2CCOCC2)ccc1Oc1ccc(OCC)cc1 | -19 | i | -1 | -2 | x
O=C(CCC(=O)N1CCOc2ccccc21)NCCCN1CCCCC1 | -8 | i | 2 | 4 | x
Cc1cc(C)c(S(C)(=O)=O)c(=O)[nH]1 | -3 | i | 0 | -9 | x
CSc1ncccc1C(=O)OCc1c(F)cccc1Cl | -4 | i | 0 | -5 | x
O=C(NCCCNc1ccc(C(F)(F)F)cc1[N+](=O)[O-])c1cc(F)c(F)cc1Cl | 0 | i | 8 | 94* | 12
O=C(Cn1cc(C(=O)C2CC2)c2ccccc21)NC1CCCC1 | 10 | i | 1 | 58* | -4
CCC(=O)N1CCN(c2ccc(NC(=O)COc3ccc(CC)cc3)cc2)CC1 | -3 | x | -2 | 3 | x
CCN(Cc1cccs1)C(=O)CN1CCN(S(=O)(=O)c2ccc3c(c2)OCCCO3)CC1 | x | i | -1 | x | x
Cc1ccc(CN2CCC(n3nccc3NC(=O)CCOc3ccccc3)CC2)cc1C | 1 | i | 3 | 106* | 2
O=C1CCN(CCCc2ccccc2)CCN1[C@H](CO)Cc1ccccc1 | -1 | i | 0 | 54* | 0
COc1ccc(-c2sc3cc4c(cc3c2-c2ccc(OCCN3CCCCC3)cc2)OCO4)cc1 | x | + | 1 | x | 0
Cc1cc(C)c(NC(=O)C2CCCN2CCOC(=O)c2ccccc2)c(C)c1 (stereo not given) | 2 | i | -1 | -1 | x
Cc1cc(C)c(C#N)c(SCCS(=O)(=O)c2ccc(C(C)(C)C)cc2)n1 | -1 | + | 0 | 4 | x
CCC(COC(=O)Nc1cccc(C)c1)NC(=O)OCC(C)C (stereo not given) | -40 | i | -2 | 94* | -4
CC(C)(OC(=O)c1ccc(F)cc1)c1cc2ccccc2c(=O)o1 | x | i | 1 | -2 | x
SMILES | Platelet DG rel | Myeloid diff MLP | SENP1 FRET inh | VLA-4 inh | VLA-4 mod pick
Cn1cc(C(=O)N/N=C/C=C/c2ccccc2)ccc1=O | 11 | i | -2 | 45 | 7
O=C(c1cc(-c2ccncc2)nc2ccc(Br)cc12)N1CCN(c2ccccn2)CC1 | 4 | i | 2 | 1 | -11
O=C(/C=C/c1ccccc1)NNc1ccc(Cl)cc1 | -14 | i | 0 | 55* | 3
N=c1n(CCO)c2ccccc2n1CCOc1ccc(Cl)cc1Cl | -5 | i | 2 | 54* | 24
COc1cc(NC(=O)N2CCNC2=O)cc(C(=O)Nc2cccc(C(F)(F)F)c2)c1 | -1 | i | -1 | 14 | 14
COCCCNC(=O)C(Cc1ccccc1)NS(=O)(=O)c1ccc2c(c1)c(=O)n(C)c(=O)n2C (stereo not given) | 2 | i | 1 | 3 | x
Cc1ccc(C)c(N2CCN(C(=O)c3ccc(Cl)c(NC4=NC5CS(=O)(=O)CC5S4)c3)CC2)c1 (stereo not given) | 9 | i | 3 | -4 | 0
CCN(Cc1ccccc1)C(=O)c1c(-c2ccccc2Cl)noc1C | -3 | i | 2 | 3 | x
CCCCCN1C=CC=C/C1=C\C=C(C#N)C#N | 6 | i | 10 | -4 | x
O=C(c1cc(-c2ccc(Br)cc2)nc2ccccc12)N1CCN(c2ccccc2O)CC1 | 19 | i | 2 | 5 | -10
CSCCC(NS(=O)(=O)c1ccc(C)cc1)C(=O)NCC(C)(C)N1CCOCC1 (stereo not given) | x | i | 1 | 7 | x
COc1cccc(C(=O)Nc2ncc3c(n2)CC(C)CC3=O)c1 (stereo not given) | 3 | i | 0 | 62* | 0
COc1ccc(Cl)cc1NC(=O)NC(C)c1ccncc1 (stereo not given) | 3 | i | 2 | -11 | x
Cc1ccc(NC(=O)C2CCN(C(=O)c3ccc(F)cc3)CC2)nc1 | -2 | i | 2 | 1 | -2
COc1cccc(CN(C(=O)COc2ccc(C)cc2)C2CCS(=O)(=O)C2)c1 (stereo not given) | 1 | i | -1 | 7 | x
CCc1ccc(OCC(=O)N/N=C(\C)c2ccc3c(c2)OCCO3)cc1 | -14 | i | -3 | 1 | x
Cc1oc(/N=C/c2ccccc2)c(C#N)c1C | -6 | i | -4 | 2 | x
CCC(OC(=O)c1ccco1)C(=O)NC1CCCC1 (stereo not given) | -3 | i | 3 | -4 | x
COC(=O)c1c(C)[nH]c(C(=O)C(C)OC(=O)c2ccco2)c1C (stereo not given) | x | i | 0 | -25 | 9
CC(C)(C)Nc1nc2nonc2nc1NC(C)(C)C | 1 | + | 1 | 14 | x
O=C(CSc1nc2ncc(Cl)cc2[nH]1)N(Cc1ccccc1)C1CCS(=O)(=O)C1 (stereo not given) | 0 | i | 1 | 12 | x
CN(C)c1ccc(NC(=O)CSc2nnc(-c3cnccn3)n2C)cc1 | -3 | i | 1 | 9 | x
COc1ccc(S(=O)(=O)NCC(=O)O)cc1C(=O)NC1CCCCC1 | 8 | i | -1 | 41 | -7
COC(=O)[C@]1(Cc2ccccc2)N[C@H](CN(C)S(=O)(=O)c2ccc(-c3ccccc3)cc2)[C@@H]2C(=O)N(Cc3ccccc3)C(=O)[C@@H]21 | x | i | 2 | -11 | -2
C/C(=N\NC(=O)c1ccccc1)c1ccc2c(c1)OCO2 | -1 | i | 1 | 71* | 12
CCC(C(=O)OC)n1cnc2c(nnn2-c2cccc(OC)c2)c1=O (stereo not given) | -8 | i | 0 | 40 | -13
Cc1nn(C)c(C)c1S(=O)(=O)N(CC(=O)NCc1ccco1)c1ccc(C(C)C)cc1 | 7 | x | x | 64* | 7
COc1cccc(C2CC(=O)Nc3cc(OC)c(OC)cc32)c1 (stereo not given) | -3 | i | -1 | 4 | 1
